Data from ChEMBL document CHEMBL5724801, “EUbOPEN Chemogenomics Library - Multiplex” (2024).
“And” between values parts separate entries of the source, which are not always exact repeats. Equal entries are not always repeated.

System: Fibroblast
Experiment: Multiplex assay against human fibroblast
Format: toxicity, cell-based
Summary of the method: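 Cells stained live at seeding with Hoechst33342, BioTracker Green Microtubule Cytoskeleton Dye, MitoTracker Red and Annexin V Alexa Fluor 680 were imaged on a CQ1 microscope at 37°C and 5% CO2 after compound addition. Their classification by CellPathfinder machine-learning gating ran from Hoechst high-intensity objects versus normal cells, to healthy, pyknosed or fragmented nuclei among normal cells, to mitotic or apoptotic among pyknosed cells. Tubulin, mitochondrial-mass and membrane-permeability phenotypes are per cents of healthy-nucleus cells.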

[1] = 12 h, 1 µM, compound concentration 1 uM
[2] = 12 h, 10 µM, compound concentration 10 uM
[3] = 24 h, 1 µM, compound concentration 1 uM
[4] = 24 h, 10 µM, compound concentration 10 uM
[5] = 48 h, 1 µM, compound concentration 1 uM
[6] = 48 h, 10 µM, compound concentration 10 uM

CN(C)C(=O)Cn1cc(-c2ccc(-c3nnc4ccccn34)cc2)cn1
Population Apoptotic (%) [1]: 57% and 55%
Population Fragmented Nuclei (%) [1]: 18% and 20%
Population Healthy Nuclei (%) [1]: 60% and 58%
Population Hoechst High Intensity Objects (%) [1]: 5%
Population Membrane Permeable-Phenotype (%) [1]: 1% and 7%
Population Mitochondria Different-Phenotype (%) [1]: 3% and 7%
Population Mitotic Cells (%) [1]: 42% and 44%
Population Normal (%) [1]: 94%
Population Pyknosed Nuclei (%) [1]: 21% and 20%
Population Tubulin-Different-Phenotype (%) [1]: 22% and 42%
Total Cell Count [1]: 139 and 152
Population Apoptotic (%) [2]: 52% and 39%
Population Healthy Nuclei (%) [2]: 63% and 38%
Population Hoechst High Intensity Objects (%) [2]: 3% and 8%
Population Membrane Permeable-Phenotype (%) [2]: 0% and 15%
Population Mitochondria Different-Phenotype (%) [2]: 6% and 18%
Population Mitotic Cells (%) [2]: 47% and 60%
Population Normal (%) [2]: 96% and 91%
Population Pyknosed Nuclei (%) [2]: 28% and 29%
Population Tubulin-Different-Phenotype (%) [2]: 31% and 70%
Total Cell Count [2]: 140 and 123
Population Apoptotic (%) [3]: 56% and 54%
Population Fragmented Nuclei (%) [3]: 23%
Population Healthy Nuclei (%) [3]: 60%
Population Hoechst High Intensity Objects (%) [3]: 0% and 4%
Population Membrane Permeable-Phenotype (%) [3]: 2% and 4%
Population Mitochondria Different-Phenotype (%) [3]: 1% and 3%
Population Mitotic Cells (%) [3]: 43% and 45%
Population Normal (%) [3]: 99% and 95%
Population Pyknosed Nuclei (%) [3]: 16%
Population Tubulin-Different-Phenotype (%) [3]: 25% and 41%
Total Cell Count [3]: 144 and 142
Population Apoptotic (%) [4]: 65% and 26%
Population Healthy Nuclei (%) [4]: 65% and 40%
Population Hoechst High Intensity Objects (%) [4]: 5% and 9%
Population Membrane Permeable-Phenotype (%) [4]: 2% and 10%
Population Mitochondria Different-Phenotype (%) [4]: 5% and 6%
Population Mitotic Cells (%) [4]: 34% and 73%
Population Normal (%) [4]: 94% and 90%
Population Pyknosed Nuclei (%) [4]: 24% and 22%
Population Tubulin-Different-Phenotype (%) [4]: 25% and 71%
Total Cell Count [4]: 140 and 126
Population Apoptotic (%) [5]: 58% and 42%
Population Fragmented Nuclei (%) [5]: 22% and 28%
Population Healthy Nuclei (%) [5]: 61% and 52%
Population Hoechst High Intensity Objects (%) [5]: 1% and 5%
Population Membrane Permeable-Phenotype (%) [5]: 4% and 6%
Population Mitochondria Different-Phenotype (%) [5]: 4% and 2%
Population Mitotic Cells (%) [5]: 41% and 57%
Population Normal (%) [5]: 98% and 94%
Population Pyknosed Nuclei (%) [5]: 16% and 18%
Population Tubulin-Different-Phenotype (%) [5]: 29% and 46%
Total Cell Count [5]: 151 and 147
Population Apoptotic (%) [6]: 52% and 60%
Population Fragmented Nuclei (%) [6]: 16% and 44%
Population Healthy Nuclei (%) [6]: 66% and 47%
Population Hoechst High Intensity Objects (%) [6]: 2% and 3%
Population Membrane Permeable-Phenotype (%) [6]: 0% and 18%
Population Mitochondria Different-Phenotype (%) [6]: 2% and 8%
Population Mitotic Cells (%) [6]: 47% and 40%
Population Normal (%) [6]: 97% and 96%
Population Pyknosed Nuclei (%) [6]: 17% and 7%
Population Tubulin-Different-Phenotype (%) [6]: 38% and 73%
Total Cell Count [6]: 137 and 131
